Drawing on ChEMBL document CHEMBL3593234, “Lanostane Triterpenes from the Tibetan Medicinal Mushroom Ganoderma leucocontextum and Their Inhibitory Effects on HMG-CoA Reductase and α-Glucosidase” (J Nat Prod, 2015), this text covers IC50 for 26 compounds.

In test [1] the target is T1, 3-hydroxy-3-methylglutaryl-coenzyme A reductase (Sus scrofa, UniProt Q1W675).
T1 sequence (Q1W675 whole entry): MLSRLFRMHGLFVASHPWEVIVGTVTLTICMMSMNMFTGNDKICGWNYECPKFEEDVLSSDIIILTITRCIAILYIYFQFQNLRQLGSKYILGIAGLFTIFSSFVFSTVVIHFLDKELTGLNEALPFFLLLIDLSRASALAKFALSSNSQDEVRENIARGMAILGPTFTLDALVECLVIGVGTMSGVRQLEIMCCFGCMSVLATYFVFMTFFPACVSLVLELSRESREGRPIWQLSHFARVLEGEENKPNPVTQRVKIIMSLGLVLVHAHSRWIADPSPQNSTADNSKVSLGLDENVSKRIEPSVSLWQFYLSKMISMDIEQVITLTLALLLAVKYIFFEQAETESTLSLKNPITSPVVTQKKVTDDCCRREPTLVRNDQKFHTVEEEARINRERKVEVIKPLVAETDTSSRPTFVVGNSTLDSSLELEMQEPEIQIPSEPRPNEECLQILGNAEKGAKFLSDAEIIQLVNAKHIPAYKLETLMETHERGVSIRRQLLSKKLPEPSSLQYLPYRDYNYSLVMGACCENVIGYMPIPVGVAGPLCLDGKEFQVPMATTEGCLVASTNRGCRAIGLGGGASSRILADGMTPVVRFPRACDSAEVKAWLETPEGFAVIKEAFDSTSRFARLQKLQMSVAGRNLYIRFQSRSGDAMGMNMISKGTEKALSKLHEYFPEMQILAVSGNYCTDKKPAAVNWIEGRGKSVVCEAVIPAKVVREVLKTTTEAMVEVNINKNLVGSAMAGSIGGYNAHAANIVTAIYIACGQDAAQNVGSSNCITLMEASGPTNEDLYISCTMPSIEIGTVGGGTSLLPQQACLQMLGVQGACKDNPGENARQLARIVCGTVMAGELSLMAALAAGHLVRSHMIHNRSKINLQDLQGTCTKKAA
Briefly: Inhibition of pig liver microsomes HMG-CoA reductase incubated for 5 mins in using HMG-CoA and NADPH by colorimetric method. Put shortly: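 Pig liver microsomal HMG-CoA reductase at about 4 U/mL final, with compound at 2.5–80 μM final and 200 μM HMG-CoA. Buffer was 0.1 mol/L potassium phosphate pH 7.0 with EDTA, dithiothreitol and BSA. After 5 min at 37 °C, 100 μM NADPH was added for 15 min at 37 °C. Absorbance was read at 340 nm, with percent inhibition from blank-corrected OD.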
Background: Liver microsomes are a subcellular fraction often used to study metabolism.

Test [2] can be described thus: Inhibition of Baker's yeast alpha-glucosidase. More on the design: species or system Saccharomyces cerevisiae. Put shortly:
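Baker's yeast α-glucosidase assay read by absorbance at 405 nm. Control wells got phosphate buffer instead of compound, and blanks got buffer instead of enzyme. Percent inhibition was calculated from blank-corrected OD of test versus control wells.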

Another test deals with K562. In words: Cytotoxicity against human K562 cells by MTT method. Type of test: functional, cell-based. Background: Tetrazolium assays rely on reduction of a dye to a coloured formazan, in cell work by metabolically active cells.
The next test has as its system PC-3. In words: Cytotoxicity against human PC3 cells by MTT method. Type of test: functional, cell-based.

Turning to `C/C(=C\CC[C@@H](C)[C@H]1CC[C@@]2(C)C3=C(C(=O)C[C@]12C)[C@@]1(C)CCC(=O)[C@@](C)(CO)[C@@H]1C[C@@H]3O)C(=O)O`, the IC50 in test [1] is 17.1 µM; in test [2], over 50 µM; with K562 (Homo sapiens, K562), 17.8 µM; in the test on PC-3 (Homo sapiens, PC-3), over 200 µM.

As to `C/C(=C\CC[C@@H](C)[C@H]1CC[C@@]2(C)C3=C(C(=O)[C@H](O)[C@]12C)[C@@]1(C)CCC(=O)[C@@](C)(CO)[C@@H]1C[C@@H]3O)C(=O)O`, the IC50 was 66.9 µM in test [1]; over 50 µM in test [2]; 19.7 µM in the test with K562 (Homo sapiens, K562); over 200 µM with PC-3 (Homo sapiens, PC-3).

As for `CC(=O)O[C@H]1C(=O)C2=C([C@@H](O)C[C@H]3[C@](C)(CO)C(=O)CC[C@]23C)[C@]2(C)CC[C@H]([C@H](C)CC/C=C(\C)C(=O)O)[C@@]12C`, the IC50 in test [1] was 26.6 µM; in test [2] it was over 50 µM; with K562 (Homo sapiens, K562), over 200 µM; in the test with PC-3 (Homo sapiens, PC-3), over 200 µM.

For the compound `CC(=O)O[C@H]1C(=O)C2=C([C@@H](O)C[C@H]3[C@](C)(CO)C(=O)CC[C@]23C)[C@]2(C)C(=O)C[C@H]([C@H](C)CC/C=C(\C)C(=O)O)[C@@]12C`, the IC50 in test [1] was 97.5 µM; in test [2], over 50 µM; with K562 (Homo sapiens, K562) it was 147 µM; in the test with PC-3 (Homo sapiens, PC-3) it was 88.3 µM.

On to `C/C(=C\CC[C@@H](C)[C@H]1CC(=O)[C@@]2(C)C3=C(C(=O)[C@H](O)[C@]12C)[C@@]1(C)CCC(=O)[C@@](C)(CO)[C@@H]1C[C@@H]3O)C(=O)O`, for which the half-maximal inhibitory concentration (IC50) is over 100 µM in test [1]; 12.7 µM in test [2]; over 200 µM in the test with K562 (Homo sapiens, K562); over 200 µM in the test with PC-3 (Homo sapiens, PC-3).

Take `CC(=O)O[C@H]1C(=O)C2=C(C(=O)C[C@H]3[C@](C)(CO)C(=O)CC[C@]23C)[C@]2(C)C(=O)C[C@H]([C@H](C)CC/C=C(\C)C(=O)O)[C@@]12C`: the IC50 in test [1] is 20.5 µM; in test [2], over 50 µM; in the test with K562 (Homo sapiens, K562), 18.2 µM; in the test with PC-3 (Homo sapiens, PC-3), over 200 µM.

For `C[C@H](CCC=C(CO)CO)[C@H]1CC[C@@]2(C)C3=C(C(=O)C[C@]12C)[C@@]1(C)CCC(=O)C(C)(C)[C@@H]1C[C@@H]3O`, the IC50 in test [1] was over 100 µM; in test [2] it was over 50 µM; in the test with K562 (Homo sapiens, K562) it was 11.4 µM; in the test on PC-3 (Homo sapiens, PC-3) it was 132 µM.

As for `C[C@H](CCC=C(CO)CO)[C@H]1CC[C@@]2(C)C3=C(C(=O)C[C@]12C)[C@@]1(C)CCC(=O)C(C)(C)[C@@H]1CC3=O`, the IC50 in test [1] was 32.9 µM; in test [2], over 50 µM; in the test on K562 (Homo sapiens, K562) it was 115 µM; with PC-3 (Homo sapiens, PC-3) it was 24.2 µM.

Regarding `C[C@H](CCC=C(CO)CO)[C@H]1C[C@@H](O)[C@@]2(C)C3=C(C(=O)C[C@]12C)[C@@]1(C)CCC(=O)C(C)(C)[C@@H]1CC3`, the IC50 in test [1] is over 100 µM; in test [2], over 50 µM; with K562 (Homo sapiens, K562), over 200 µM; in the test with PC-3 (Homo sapiens, PC-3), over 200 µM.

Take `CC(=O)O[C@H]1C(=O)C2=C([C@@H](O)C[C@H]3[C@](C)(COC(=O)C[C@@](C)(O)CC(=O)O)C(=O)CC[C@]23C)[C@]2(C)C(=O)C[C@H]([C@H](C)CC/C=C(\C)C(=O)O)[C@@]12C`: the IC50 is 26.4 µM in test [1]; over 50 µM in test [2]; 12.3 µM in the test with K562 (Homo sapiens, K562); 110 µM in the test with PC-3 (Homo sapiens, PC-3).

For `C/C(=C\CC[C@@H](C)[C@H]1CC(=O)[C@@]2(C)C3=C(C(=O)[C@H](O)[C@]12C)[C@@]1(C)CCC(=O)[C@@](C)(COC(=O)C[C@@](C)(O)CC(=O)O)[C@@H]1CC3=O)C(=O)O`, the IC50 is 10.7 µM in test [1]; over 50 µM in test [2]; 22.6 µM in the test on K562 (Homo sapiens, K562); over 200 µM in the test with PC-3 (Homo sapiens, PC-3).

As to `C/C(=C\CC[C@@H](C)[C@H]1CC(=O)[C@@]2(C)C3=C(C(=O)C[C@]12C)[C@@]1(C)CCC(=O)[C@@](C)(COC(=O)C[C@@](C)(O)CC(=O)O)[C@@H]1CC3=O)C(=O)O`, the IC50 in test [1] is 13.3 µM; in test [2], over 50 µM; in the test with K562 (Homo sapiens, K562), 14.4 µM; with PC-3 (Homo sapiens, PC-3), over 200 µM.

`C[C@H](CCC=C(CO)CO)[C@H]1CC[C@@]2(C)C3=C(CC[C@]12C)[C@@]1(C)CCC(=O)C(C)(C)[C@@H]1CC3=O`: the IC50 in test [1] is 12.6 µM; in test [2], over 50 µM; in the test on K562 (Homo sapiens, K562) it was 41.6 µM; in the test with PC-3 (Homo sapiens, PC-3), over 200 µM.

On to `C/C(=C/CC[C@@H](C)[C@H]1CC[C@@]2(C)C3=C(C(O)C[C@]12C)[C@@]1(C)CCC(=O)C(C)(C)[C@@H]1CC3=O)C(=O)O` (stereo partly specified), for which the IC50 in test [1] was over 100 µM; in test [2] it was over 50 µM; in the test on K562 (Homo sapiens, K562), over 200 µM; with PC-3 (Homo sapiens, PC-3) it was over 200 µM.

As for `C[C@H](CCC=C(CO)CO)[C@H]1C[C@@H](O)[C@@]2(C)C3=CC[C@H]4C(C)(C)C(=O)CC[C@]4(C)C3=CC[C@]12C`, the IC50 in test [1] is over 100 µM; in test [2], over 50 µM; with K562 (Homo sapiens, K562) it was 76.6 µM; in the test with PC-3 (Homo sapiens, PC-3), 103 µM.

As to `C/C(=C/CC[C@@H](C)[C@H]1CC[C@@]2(C)C3=C(CC[C@]12C)[C@@]1(C)CCC(=O)C(C)(C)[C@@H]1CC3=O)C(=O)O` (stereo in doubt; 18) [GANODERIC ACID DM], the IC50 was 9.5 µM in test [1]; over 50 µM in test [2]; 18.8 µM with K562 (k562); 81.6 µM in the test with PC-3 (Homo sapiens, PC-3).

On to `C/C(=C/CC[C@@H](C)[C@H]1CC[C@@]2(C)C3=C(CC[C@]12C)[C@@]1(C)CCC(=O)C(C)(C)[C@@H]1CC3=O)C(=O)O` (stereo in doubt; 21) [GANODERIC ACID DM], for which the IC50 in test [1] was found to be 56.1 µM; with K562 (k562), 55.4 µM; in the test with PC-3 (pc-3), 149 µM.

With `C[C@H]1O[C@H](O[C@H]2[C@H](O)[C@@H](O)[C@@H](O[C@H]3[C@H](O)[C@@H](O)C(O)O[C@@H]3CO)O[C@@H]2CO)[C@H](O)[C@@H](O)[C@@H]1N[C@H]1C=C(CO)[C@@H](O)[C@H](O)[C@H]1O` (stereo partly specified) [ACARBOSE], the IC50 in test [2] amounted to 273 µM.

Compound `CC(C)c1c(C(=O)Nc2ccccc2)c(-c2ccccc2)c(-c2ccc(F)cc2)n1CC[C@@H](O)C[C@@H](O)CC(=O)O` [ATORVASTATIN] came in with an IC50 in test [1] of 32.1 µM.

In the test on PC-3 (Homo sapiens, PC-3), `COc1cccc2c1C(=O)c1c(O)c3c(c(O)c1C2=O)C[C@@](O)(C(=O)CO)C[C@@H]3O[C@H]1C[C@H](N)[C@H](O)[C@H](C)O1` [DOXORUBICIN] came in with an IC50 of 2 µM.

Take `C/C(=C/CC[C@@H](C)[C@H]1CC[C@@]2(C)C3=CC[C@H]4C(C)(C)C(=O)CC[C@]4(C)C3=CC[C@]12C)C(=O)O` [GANODERIC ACID S]: the IC50 was 12.5 µM in test [1]; over 50 µM in test [2]; 65.2 µM with K562 (Homo sapiens, K562); 75.2 µM in the test with PC-3 (Homo sapiens, PC-3).

For `C/C(=C\CC[C@@H](C)[C@H]1CC[C@@]2(C)C3=CC[C@H]4C(C)(C)[C@@H](O)CC[C@]4(C)C3=CC[C@]12C)C(=O)O` [GANODERIC ACID Y], the IC50 in test [1] was 8.6 µM; in test [2], over 50 µM; with K562 (Homo sapiens, K562), 17.5 µM; with PC-3 (Homo sapiens, PC-3), 180 µM.

For the compound `C[C@H](CCC=C(CO)CO)[C@H]1CC[C@@]2(C)C3=CC[C@H]4C(C)(C)C(=O)CC[C@]4(C)C3=CC[C@]12C` [GANODERIOL F], the IC50 was over 100 µM in test [1]; over 50 µM in test [2]; 54.9 µM with K562 (Homo sapiens, K562); 79.5 µM in the test with PC-3 (Homo sapiens, PC-3).

With `C[C@H](CC[C@H](O)[C@](C)(O)CO)[C@H]1CC[C@@]2(C)C3=CC[C@H]4C(C)(C)C(=O)CC[C@]4(C)C3=CC[C@]12C` [GANODERMANONTRIOL], the IC50 in test [1] was 16.8 µM; in test [2] it was over 50 µM; in the test on K562 (Homo sapiens, K562) it was 80.9 µM; in the test with PC-3 (Homo sapiens, PC-3) it was 106 µM.

`C/C(=C\CC[C@@H](C)[C@H]1CC[C@@]2(C)C3=C(CC[C@]12C)[C@@]1(C)CCC(=O)C(C)(C)[C@@H]1CC3=O)CO` [GANODERONE A]: the IC50 was over 100 µM in test [1]; 13.7 µM in test [2]; 27.7 µM in the test on K562 (Homo sapiens, K562); 28.5 µM in the test with PC-3 (Homo sapiens, PC-3).

For `CC(=O)O[C@H]1C(=O)[C@@]2(C)[C@H]([C@H](OC(=O)c3ccccc3)[C@]3(O)C[C@H](OC(=O)[C@H](O)[C@@H](NC(=O)c4ccccc4)c4ccccc4)C(C)=C1C3(C)C)[C@]1(OC(C)=O)CO[C@@H]1C[C@@H]2O` [PACLITAXEL], in the test with K562 (Homo sapiens, K562), the IC50 stood at 0.9 µM.

One may read the IC50 as the concentration needed to halve the response being measured. Low values mean higher potency, high ones lower potency.
